7 molecules from ChEMBL document CHEMBL1140692, “Toward the development of chemoprevention agents. Part II: Chemo-enzymatic synthesis and anti-inflammatory activities of a new class of 5-amino-2-substitutedphenyl-1,3-dioxacycloalkanes” (Bioorg Med Chem, 2007) can be followed below.

The structures appear in SMILES notation.

Data set [1] relates to Mus musculus. Briefly: Antiinflammatory activity in Kunming mouse assessed as inhibition of xylene-induced ear edema at 5 mg/kg, po after […]rs. In kind it is functional. An outline of the steps:
(§1)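 Male Kunming mice receive the agent orally as a suspension in 0.5% CMC; the vehicle group gets CMC alone. After 30 min, 0.03 ml xylene is applied to both surfaces of the right ear, and the left ear serves as control. At 2 h, mice are killed and 7-mm ear punches are weighed. Edema is taken as right minus left punch weight, and inhibition is calculated versus vehicle. n = 11; ANOVA.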

The subject of data set [2] is Mus musculus. Briefly: Antiinflammatory activity in Kunming mouse assessed as inhibition of xylene-induced ear edema at 10 mg/kg, po after […]rs. Type of data set: functional. In a few lines: as §1
Data set [3] relates to Mus musculus. Kind of data set: Antiinflammatory activity in Kunming mouse assessed as inhibition of xylene-induced ear edema at 20 mg/kg, po after […]rs. In kind it is functional. In a few lines:
as §1

Data set [4] deals with Mus musculus. Kind of data set: Gastrointestinal toxicity in mouse assessed as tail bleeding time at 200 mg/kg, po after 30 mins. In kind it is organism-based. The settings on record: in vivo, 0.5 h. On the set-up: dose 200 mg/kg, route oral. In a few lines:
(§2)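 Male mice (18–22 g) are dosed orally and compared with an NS group. At 30, 45, 60 and 90 min after dosing, each mouse is restrained in a tube holder and a 2-mm cut is made on the tail. Blood is wiped away every 30 s until flow stops, and the time to cessation is recorded.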

Data set [5] deals with Mus musculus. Briefly: Gastrointestinal toxicity in mouse assessed as tail bleeding time at 200 mg/kg, po after 45 mins. The conditions noted are these: in vivo, 0.75 h. On the set-up: dose 200 mg/kg, route oral. Type of data set: organism-based. In a few lines: as §2
The subject of data set [6] is Mus musculus. Kind of data set: Gastrointestinal toxicity in mouse assessed as tail bleeding time at 200 mg/kg, po after 60 mins. Type of data set: organism-based. Also noted: dose 200 mg/kg, route oral. The conditions noted are these: in vivo, 1 h. In a few lines:
as §2

The test system of data set [7] is Mus musculus. Kind of data set: Gastrointestinal toxicity in mouse assessed as tail bleeding time at 200 mg/kg, po after 90 mins. Type of data set: organism-based. Also noted: dose 200 mg/kg, route oral. The conditions noted are these: in vivo, 1.5 h. An outline of the steps: as §2
A short description of data set [8]: Permeability from apical to basolateral side of human Caco-2 cell membrane. In kind it is ADME, cell-based.
Data set [9] in a line: Permeability from basolateral to apical side of human Caco-2 cell membrane. Type of data set: ADME, cell-based. In general terms: Caco-2 monolayers are a common model of the intestinal barrier.
For data set [10], the system named is Caco-2. Briefly: Ratio of permeability from apical to basolateral side over basolateral to apical side of human Caco-2 cell membrane. Type of data set: ADME, cell-based.
A short description of data set [11]: Inhibition of bovine brain PKC. Also noted: species or system Bos taurus.
Data set [12] concerns Mus musculus. Briefly: Antiinflammatory activity in Kunming mouse assessed as inhibition of xylene-induced ear edema at 30 mg/kg, po after […]rs. Type of data set: functional. An outline of the steps:
as §1

Consider `C[C@@H]1O[C@@H](c2ccc(Cl)cc2)OC[C@H]1N`, for which the inhibition in vivo at 5 mg/kg in data set [1] was 39.4%. The inhibition in vivo at 10 mg/kg in data set [2] is 54.5%. The inhibition in vivo at 20 mg/kg in [3] was 66.7%. The Time was 118.3 s in data set [4], 118.9 s in data set [5], 118.5 s in data set [6] and 118.7 s in [7]. For the same molecule, the Papp A→B in data set [8] was 11.9 ×10⁻⁶ cm/s. This molecule displayed a Papp B→A in data set [9] of 7.01 ×10⁻⁶ cm/s. In data set [10], the Ratio stood at 1.7. In data set [11], 1.1 mM corresponded to half-maximal inhibition (IC50).
On to `C[C@@H]1O[C@H](c2ccc(Cl)cc2)OC[C@H]1N`, for which the inhibition in vivo at 5 mg/kg in [1] was determined as 29.8%. The inhibition in vivo at 10 mg/kg in data set [2] worked out at 46.2%. Besides, the inhibition in vivo at 20 mg/kg in data set [3] stood at 67.9%. The Time in [4] came to 119.6 s; in data set [5], 118.6 s; in data set [6] it was 118.7 s; in [7], 118.6 s. Further, in [8], the Papp A→B turned out to be 11.7 ×10⁻⁶ cm/s. For the same molecule, the basolateral-to-apical permeability (Papp B→A) in data set [9] worked out at 6.88 ×10⁻⁶ cm/s. Besides, in data set [10], the Ratio is on record as 1.7. In addition, in data set [11], the IC50 stood at 1.14 mM.
As to `CC(=O)Oc1ccccc1C(=O)O` [ASPIRIN], the inhibition in vivo at 30 mg/kg in data set [12] is 40.7%. Moreover, in [3], the inhibition in vivo at 20 mg/kg is 40.7%.
As for `C[C@@H]1O[C@H](c2ccc([N+](=O)[O-])cc2)OC[C@H]1N`, the inhibition in vivo at 5 mg/kg in [1] was 40.1%. The inhibition in vivo at 10 mg/kg in data set [2] turned out to be 56.7%. Also, the inhibition in vivo at 20 mg/kg in data set [3] was determined as 77.9%. In addition, the Time was 117.8 s in data set [4], 118.1 s in data set [5], 118.8 s in [6] and 119 s in data set [7]. Moreover, the Papp A→B in [8] came to 12.9 ×10⁻⁶ cm/s. This molecule showed a basolateral-to-apical permeability (Papp B→A) in [9] of 6.9 ×10⁻⁶ cm/s. Moreover, the Ratio in data set [10] is listed as 1.86. For the same molecule, in data set [11], the IC50 was 0.93 mM.
Turning to `C[C@@H]1O[C@H](C=Cc2ccccc2)OC[C@H]1N`, the inhibition in vivo at 20 mg/kg in data set [3] was found to be 51.6%. The Time is listed as 120.7 s in data set [4], 120.2 s in data set [5], 117.6 s in data set [6] and 117.7 s in [7]. The Papp A→B in data set [8] is 10.3 ×10⁻⁶ cm/s. Besides, the Papp B→A in data set [9] stood at 7.06 ×10⁻⁶ cm/s. In addition, the Ratio in data set [10] amounted to 1.46. For the same molecule, in data set [11], half-maximal inhibition (IC50) required 1.7 mM.
For `C[C@@H]1O[C@@H](C=Cc2ccccc2)OC[C@H]1N`, the inhibition in vivo at 20 mg/kg in [3] worked out at 52.9%. Moreover, the Time is 117.2 s in [4], 118.6 s in data set [5], 118.4 s in data set [6] and 119.2 s in [7]. In data set [8], this molecule came in with a Papp A→B of 10.2 ×10⁻⁶ cm/s. Moreover, the Papp B→A in data set [9] was 7.17 ×10⁻⁶ cm/s. Besides, in data set [10], the Ratio came out at 1.43. The molecule also had an IC50 in [11] of 1.62 mM.
With `C[C@@H]1O[C@@H](c2ccc([N+](=O)[O-])cc2)OC[C@H]1N`, the inhibition in vivo at 5 mg/kg in data set [1] was 42.3%. Further, the inhibition in vivo at 10 mg/kg in data set [2] amounted to 58%. Further, the inhibition in vivo at 20 mg/kg in [3] came out at 78.5%. The Time in data set [4] is 118.4 s; in data set [5], 119.2 s; in data set [6] it was 117.2 s; in [7] it was 118.9 s. This molecule also came in with a Papp A→B in data set [8] of 13 ×10⁻⁶ cm/s. Moreover, the Papp B→A in data set [9] came to 6.96 ×10⁻⁶ cm/s. The Ratio in [10] is recorded as 1.87. The molecule further showed an IC50 in data set [11] of 0.89 mM.

One may read the inhibition in vivo as the change of the read-out against control, counted positive when it falls. By Papp A→B is commonly meant how fast a substance crosses the layer from the apical side. As a reminder, the Papp B→A is how fast a substance crosses the layer from the basolateral side. One may read the IC50 as the concentration needed to halve the response being measured. High values mean a need for much substance, low ones inhibition by little substance.
